Assay results published in ChEMBL document CHEMBL1177650, “Synthesis, structural elucidation and in vitro antiparasitic activity against Trypanosoma cruzi and Leishmania chagasi parasites of novel tetrahydro-1-benzazepine derivatives” (Bioorg Med Chem, 2010).

Experiments:
Trypanosoma cruzi [1] = assay: Antitrypanosomal activity against Trypanosoma cruzi 320I01 amastigotes infected in african green monkey Vero cells after 5 days by Giemsa staining; assay type: functional, organism-based; conditions: 320I01, Vero, 120 h
In short: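 Vero cells (RPMI, 5% hiSBF, 37 °C, 5% CO2) infected 24 h with tissue-derived T. cruzi trypomastigotes at parasite:cell 10:1. Compound dilutions (top 100 μM) applied 5 days at 37 °C, 5% CO2, medium changed once at day 3. Infected cells scored per 300 cells on methanol-fixed Giemsa preparations; IC50/IC90 by sigmoidal regression; triplicates, two experiments.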

[2] = Selectivity index, CC50 for african green monkey Vero cells to IC50 for Trypanosoma cruzi 320I01 amastigotes; assay type: functional
In short: (§1)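 Selectivity index computed as CC50 in Vero cells divided by IC50 against the T. cruzi stage named in the line.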

[3] = Selectivity index, CC50 for african green monkey Vero cells to IC50 for Trypanosoma cruzi 320I01 epimastigote; assay type: functional; in short: as §1
[4] = Cytotoxicity against human THP1 cells after 72 hrs by MTT assay; assay type: cell-based; conditions: THP-1 cells
In short: (§2)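 Vero or transformed THP-1 cells incubated with compound (0.3–300 μM) 72 h at 37 °C, 5% CO2; untreated controls. MTT read-out, formazan OD at 580 nm; % cytotoxicity = 100 × (OD control − OD treated)/OD control. CC50/CC90 by sigmoidal regression; triplicates, repeated twice. DMSO stocks 100× concentrated, diluted in medium.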

[5] = Cytotoxicity against african green monkey Vero cells after 72 hrs by MTT assay; assay type: cell-based; conditions: chlorocebus sabaeus; in short: as §2
[6] = Selectivity index, CC50 for human THP1 cells to IC50 for Leishmania chagasi MHOM/BR/74/PP75 amastigotes; assay type: functional, THP-1
In short: (§3)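 Selectivity index computed as CC50 in THP-1 cells divided by IC50 against the L. chagasi stage named in the line.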

Leishmania chagasi [7] = assay: Antileishmanial activity against Leishmania chagasi MHOM/BR/74/PP75 amastigotes infected in human THP1 cells after 5 days by Giemsa staining; assay type: functional, organism-based; conditions: MHOM/BR/74/PP75, THP-1, 120 h
In short: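 THP-1 cells (RPMI, 5% hiSBF, 37 °C, 5% CO2) transformed, then infected 24 h with late-phase L. chagasi promastigotes at parasite:cell 10:1. Treated with compound dilutions (top 100 μM) 5 days at 37 °C, 5% CO2, medium changed once after 3 days. Infected cells counted per 300 cells on methanol-fixed Giemsa slides; IC50/IC90 by sigmoidal regression; triplicates, repeated twice.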

Trypanosoma cruzi [8] = assay: Antitrypanosomal activity against Trypanosoma cruzi 320I01 epimastigotes after 72 hrs by haemocytometry; assay type: functional, organism-based; conditions: 320I01, 72 h
In short: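 Late-phase T. cruzi epimastigotes cultured in LIT medium with hiFCS at 28 °C; threefold serial dilutions (0.3–100 μM) for 72 h at 28 °C, untreated controls. Parasites counted in a haemocytometer; IC50/IC90 by sigmoidal regression; each concentration in triplicate, two experiments.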

[9] = Selectivity index, CC50 for human THP1 cells to IC50 for Leishmania chagasi MHOM/BR/74/PP75 promastigotes; assay type: functional, THP-1; in short: as §3
Leishmania chagasi [10] = assay: Antileishmanial activity against Leishmania chagasi MHOM/BR/74/PP75 promastigotes after 72 hrs by haemocytometry; assay type: functional, organism-based; conditions: MHOM/BR/74/PP75, 72 h
In short: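 Late-phase L. chagasi promastigotes, grown at 28 °C in RPMI 1640 with hemin, HEPES and 10% hiSBF, exposed to threefold serial dilutions (0.3–100 μM) for 72 h at 28 °C; untreated controls. Growth inhibition from haemocytometer counts; IC50/IC90 by sigmoidal regression; triplicates, repeated twice.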

Compound	IC50 (Trypanosoma cruzi [1]) [µM]	IC90 (Trypanosoma cruzi [1]) [µM]	Selectivity Index [2]	Selectivity Index [3]	CC50 at 72 h [4] [µM]	CC90 at 72 h [4] [µM]	CC50 at 72 h [5] [µM]	CC90 at 72 h [5] [µM]	Selectivity Index [6]	IC50 (Leishmania chagasi [7]) [µM]	IC90 (Leishmania chagasi [7]) [µM]	IC50 (Trypanosoma cruzi [8]) [µM]	IC90 (Trypanosoma cruzi [8]) [µM]	Selectivity Index [9]	IC50 (Leishmania chagasi [10]) [µM]	IC90 (Leishmania chagasi [10]) [µM]
c1ccc([C@@H]2C[C@@H]3Cc4ccccc4N2O3)cc1 (relative stereo)	> 100	> 100	>3	>3	> 300	> 300	> 300	> 300	>3	> 100	> 100	> 100	> 100	>3	> 100	> 100
FC(F)(F)Oc1ccc2c(c1)C[C@H]1C[C@@H](c3ccccc3)N2O1 (relative stereo)	> 100	> 100	>3	>11	> 300	> 300	> 300	> 300	>3	> 100	> 100	26.9	> 100	>19	15.7	34.7
Brc1ccc2c(c1)C[C@H]1C[C@@H](c3ccccc3)N2O1 (relative stereo)	56.4	43.6	>5	>12	> 300	> 300	> 300	> 300	>3	> 100	> 100	23.4	> 100	>11	25.5	54.9
Clc1ccc2c(c1)C[C@H]1C[C@@H](c3ccccc3)N2O1 (relative stereo)	> 100	> 100	>3	>33	> 300	> 300	> 300	> 300	>3	> 100	> 100	9	35.3	>7	40.1	55.4
